In brackets after ≈: the same amount, converted by molar mass. Activity calls are given as the source filed them. The calls are words filed in the database; no cut-off is given here.
What was measured:
[1] = Cytotoxicity against BHK cells assessed as cell viability after 48 to 96 hrs by MTT assay; format: cell-based, Mesocricetus auratus; details: hamster
[2] = system: Staphylococcus epidermidis; test: Antimicrobial activity against hospital methicillin-resistant Staphylococcus epidermidis 23/04 after 18 hrs by twofold serial microdilution method; format: functional; details: 23/04, 18 h
Summary of the method: (§1)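 Twofold serial microdilution in Mueller-Hinton broth. Compound stock was made in DMSO and diluted in sterile water. Tested range was 0.125–512 µg/mL. Final inoculum was 10^5 CFU/mL. Plates were incubated 18 h at 35 °C. MIC is the lowest concentration preventing visible growth.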

Staphylococcus aureus [3] = test: Ratio of ciprofloxacin MIC to compound MIC for hospital methicillin-resistant Staphylococcus aureus 522/11 after 18 hrs by twofold serial microdilution method; format: functional
Summary of the method: (§2)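 Ratio of MICs for ciprofloxacin and test agent, each from twofold serial broth microdilution in Mueller-Hinton broth following CLSI guidelines. DMSO stock was diluted in sterile water to 0.125–512 µg/mL, with a final inoculum of 10^5 CFU/mL.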

[4] = system: Staphylococcus epidermidis; test: Antimicrobial activity against hospital methicillin-resistant Staphylococcus epidermidis 62/04 after 18 hrs by twofold serial microdilution method; format: functional; details: 62/04, 18 h; summary of the method: as §1
Staphylococcus aureus [5] = test: Antimicrobial activity against Staphylococcus aureus NCTC 4163 at 400 ug after 18 hrs by disc-diffusion method; format: functional; details: NCTC 4163, 18 h, read-out: IZ
Summary of the method: (§3)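 Disc diffusion on Mueller-Hinton II agar per CLSI; 9 mm paper discs loaded with 400 µg compound from DMSO solution, dried, placed on agar; growth inhibition zone diameter read after 18 h at 35°C.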

[6] = Cytotoxicity against African green monkey Vero 76 cells assessed as cell viability after 48 to 96 hrs by crystal violet staining; format: cell-based; details: chlorocebus sabaeus
Staphylococcus aureus [7] = test: Antimicrobial activity against Staphylococcus aureus ATCC 6538 after 18 hrs by twofold serial microdilution method; format: functional; details: ATCC 6538, 18 h
Staphylococcus aureus [8] = test: Antimicrobial activity against Staphylococcus aureus ATCC 25923 at 400 ug after 18 hrs by disc-diffusion method; format: functional; details: ATCC 25923, 18 h, read-out: IZ; summary of the method: as §3
[9] = system: Staphylococcus epidermidis; test: Antimicrobial activity against Staphylococcus epidermidis ATCC 12228 at 400 ug after 18 hrs by disc-diffusion method; format: functional; details: for zone of inhibition at 400 µg/disc: ATCC 12228, 18 h, read-out: IZ; summary of the method: as §3
Staphylococcus aureus [10] = test: Antimicrobial activity against hospital methicillin-resistant Staphylococcus aureus 53/05 after 18 hrs by twofold serial microdilution method; format: functional; details: 53/05, 18 h; summary of the method: as §1
Proteus vulgaris = test: Antimicrobial activity against Proteus vulgaris NCTC 4635 at 400 ug after 18 hrs by disc-diffusion method; format: functional; details: for zone of inhibition at 400 µg/disc: NCTC 4635, 18 h, read-out: IZ; summary of the method: as §3
[11] = system: Staphylococcus epidermidis; test: Ratio of ciprofloxacin MIC to compound MIC for hospital methicillin-resistant Staphylococcus epidermidis […]/[…] after 18 hrs by twofold serial microdilution method; format: functional, 16/04
[12] = system: Staphylococcus epidermidis; test: Ratio of ciprofloxacin MIC to compound MIC for hospital methicillin-resistant Staphylococcus epidermidis 31/04 after 18 hrs by twofold serial microdilution method; format: functional; summary of the method: as §2
[13] = system: Staphylococcus epidermidis; test: Ratio of ciprofloxacin MIC to compound MIC for hospital methicillin-resistant Staphylococcus epidermidis 62/04 after 18 hrs by twofold serial microdilution method; format: functional; summary of the method: as §2
[14] = system: Staphylococcus epidermidis; test: Ratio of ciprofloxacin MIC to compound MIC for hospital methicillin-resistant Staphylococcus epidermidis 24/04 after 18 hrs by twofold serial microdilution method; format: functional
[15] = system: Staphylococcus epidermidis; test: Ratio of ciprofloxacin MIC to compound MIC for hospital methicillin-resistant Staphylococcus epidermidis 76/04 after 18 hrs by twofold serial microdilution method; format: functional; summary of the method: as §2
[16] = system: Staphylococcus epidermidis; test: Antimicrobial activity against hospital methicillin-resistant Staphylococcus epidermidis 151/04 after 18 hrs by twofold serial microdilution method; format: functional; details: 151/04, 18 h; summary of the method: as §1
Yellow fever virus = test: Antiviral activity against Yellow fever virus 17D infected in BHK cells assessed as protection against virus-induced cytopathogenicity after 3 to 4 days by MTT assay; format: functional, cell-based
Bacillus subtilis = test: Antimicrobial activity against Bacillus subtilis ATCC 6633 at 400 ug after 18 hrs by disc-diffusion method; format: functional; details: ATCC 6633, 18 h, read-out: IZ; summary of the method: as §3
Staphylococcus aureus [17] = test: Ratio of ciprofloxacin MIC to compound MIC for hospital methicillin-resistant Staphylococcus aureus 53/05 after 18 hrs by twofold serial microdilution method; format: functional; summary of the method: as §2
Coxsackievirus B5 = test: Antiviral activity against Human coxsackievirus B5 ATCC VR-29 infected in African green monkey Vero 76 cells assessed as reduction of virus-plaque formation after 3 days by crystal violet staining; format: functional, organism-based; details: Enterovirus B, ATCC VR-29, Vero, 72 h
Summary of the method: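 Plaque reduction: Vero-76 at 2x10^5 cells/well grown to confluent monolayers, infected 2 h at 50–100 PFU/well; after removing unadsorbed virus, overlay of D-MEM, 1% inactivated FBS, 0.75% methylcellulose with or without serial compound dilutions; 3 days at 37°C, fixed and stained with crystal violet in 50% ethanol, plaques counted; EC50 by linear regression.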

Micrococcus luteus = test: Antimicrobial activity against Micrococcus luteus ATCC 9341 at 400 ug after 18 hrs by disc-diffusion method; format: functional; details: for zone of inhibition at 400 µg/disc: ATCC 9341, 18 h, read-out: IZ; summary of the method: as §3
[18] = Cytotoxicity against bovine MDBK cells assessed as cell viability after 48 to 96 hrs by MTT assay; format: cell-based, Bos taurus; details: cattle
Staphylococcus aureus [19] = test: Antimicrobial activity against hospital methicillin-resistant Staphylococcus aureus 79/05 after 18 hrs by twofold serial microdilution method; format: functional; details: 79/05, 18 h; summary of the method: as §1
Staphylococcus aureus [20] = test: Ratio of ciprofloxacin MIC to compound MIC for hospital methicillin-resistant Staphylococcus aureus 80/05 after 18 hrs by twofold serial microdilution method; format: functional; summary of the method: as §2
[21] = system: Staphylococcus epidermidis; test: Antimicrobial activity against Staphylococcus epidermidis ATCC 35984 after 18 hrs by twofold serial microdilution method; format: functional; details: ATCC 35984, 18 h
[22] = system: Mycobacterium tuberculosis; test: Antimycobacterial activity against Mycobacterium tuberculosis H37Rv ATCC 25618; format: functional
Summary of the method: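 Classical test-tube successive-dilution method in Youmans' modification of Proskauer and Beck liquid medium with 10% bovine serum. Inoculum came from 14-day cultures. DMSO stock was 10 mg/mL, diluted geometrically in medium. Tubes were incubated at 37 °C. Concentrations tested were 3.1, 6.2, 12.5, 25, 50 and 100 µg/ml. MIC is the minimum concentration inhibiting growth relative to compound-free tubes.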

[23] = system: Vesicular stomatitis virus; test: Antiviral activity against Vesicular stomatitis virus ATCC VR 1540 infected in African green monkey Vero 76 cells assessed as reduction of virus-plaque formation after 2 days by crystal violet staining; format: functional, organism-based; details: ATCC VR 1540, Vero, 48 h
[24] = system: Staphylococcus epidermidis; test: Ratio of ciprofloxacin MIC to compound MIC for hospital methicillin-resistant Staphylococcus epidermidis 63/04 after 18 hrs by twofold serial microdilution method; format: functional; summary of the method: as §2
Staphylococcus aureus [25] = test: Antimicrobial activity against hospital methicillin-resistant Staphylococcus aureus 54/05 after 18 hrs by twofold serial microdilution method; format: functional; details: 54/05, 18 h; summary of the method: as §1
Staphylococcus aureus [26] = test: Ratio of ciprofloxacin MIC to compound MIC for hospital methicillin-resistant Staphylococcus aureus 79/05 after 18 hrs by twofold serial microdilution method; format: functional; summary of the method: as §2
Staphylococcus aureus [27] = test: Ratio of ciprofloxacin MIC to compound MIC for hospital methicillin-resistant Staphylococcus aureus 81/05 after 18 hrs by twofold serial microdilution method; format: functional; summary of the method: as §2
[28] = system: Staphylococcus epidermidis; test: Ratio of ciprofloxacin MIC to compound MIC for hospital methicillin-resistant Staphylococcus epidermidis 151/04 after 18 hrs by twofold serial microdilution method; format: functional; summary of the method: as §2

Row | Compound | MIC [2] [µg/mL] | Ratio (Staphylococcus aureus [3]) | MIC [4] [µg/mL] | zone of inhibition at 400 µg/disc (Staphylococcus aureus [5]) [mm] | MIC (Staphylococcus aureus [7]) [µg/mL] | zone of inhibition at 400 µg/disc (Staphylococcus aureus [8]) [mm] | zone of inhibition at 400 µg/disc [9] [mm] | MIC (Staphylococcus aureus [10]) [µg/mL] | Ratio [11] | Ratio [12] | Ratio [13] | Ratio [14] | Ratio [15] | MIC [16] [µg/mL] | EC50 (Yellow fever virus) [µM] | zone of inhibition at 400 µg/disc (Bacillus subtilis) [mm] | Ratio (Staphylococcus aureus [17]) | EC50 (Coxsackievirus B5) [µM] | MIC (Staphylococcus aureus [19]) [µg/mL] | MIC [21] [µg/mL] | other results
1 | FC(F)(F)c1cccc(NC(=S)Nc2cccc(Br)c2)c1 | 2 (≈ 5.33 µM) | 128 | 1 (≈ 2.67 µM) | 28 | 1 (≈ 2.67 µM) | 28 | 29 | 1 (≈ 2.67 µM) | 128 | 128 | 128 | 128 | 128 | 2 (≈ 5.33 µM) | > 10 | 26 | 128 | > 14 | 0.5 (≈ 1.33 µM) | 2 (≈ 5.33 µM) | CC50 [1]: 10 µM; CC50 [6]: 14 µM; zone of inhibition at 400 µg/disc (Proteus vulgaris): 12 mm; zone of inhibition at 400 µg/disc (Micrococcus luteus): 33 mm; CC50 [18]: 10 µM; Ratio (Staphylococcus aureus [20]): 128; MIC [22]: 100 µg/mL (≈ 267 µM); EC50 [23]: > 14 µM; Ratio [24]: 128; MIC (Staphylococcus aureus [25]): 0.5 µg/mL (≈ 1.33 µM); Ratio (Staphylococcus aureus [26]): 128; Ratio (Staphylococcus aureus [27]): 128; Ratio [28]: 128
2 | FC(F)(F)c1cccc(NC(=S)Nc2ccc(Cl)cc2)c1 | 16 (≈ 48.4 µM) | 128 | 16 (≈ 48.4 µM) | 12 | 8 (≈ 24.2 µM) | 12 | – | 16 (≈ 48.4 µM) | 128 | 128 | 128 | 128 | 128 | 8 (≈ 24.2 µM) | > 10 | 12 | 128 | > 11 | 16 (≈ 48.4 µM) | 4 (≈ 12.1 µM) | CC50 [1]: 10 µM; CC50 [6]: 11 µM; inhibition zone (IZ) [9]: inactive; inhibition zone (IZ) (Proteus vulgaris): inactive; inhibition zone (IZ) (Micrococcus luteus): inactive; CC50 [18]: 17 µM; Ratio (Staphylococcus aureus [20]): 128; MIC [22]: > 100 µg/mL; EC50 [23]: > 11 µM; Ratio [24]: 128; MIC (Staphylococcus aureus [25]): 16 µg/mL (≈ 48.4 µM); Ratio (Staphylococcus aureus [26]): 128; Ratio (Staphylococcus aureus [27]): 128; Ratio [28]: 128
3 | O=C(O)c1cn(C2CC2)c2cc(N3CCNCC3)c(F)cc2c1=O [CIPROFLOXACIN] | 2 (≈ 6.04 µM) | – | 0.125 (≈ 0.377 µM) | 26 | 0.25 (≈ 0.754 µM) | 26 | 30 | 64 (≈ 193 µM) | – | – | – | – | – | 4 (≈ 12.1 µM) | – | 40 | – | – | 64 (≈ 193 µM) | 0.25 (≈ 0.754 µM) | zone of inhibition at 400 µg/disc (Proteus vulgaris): 36 mm; zone of inhibition at 400 µg/disc (Micrococcus luteus): 24 mm
4 | FC(F)(F)c1cccc(NC(S)=NCc2ccccc2)c1 | 16 (≈ 51.6 µM) | 128 | 16 (≈ 51.6 µM) | 18 | 8 (≈ 25.8 µM) | 19 | 17 | 8 (≈ 25.8 µM) | 128 | 128 | 128 | 128 | 128 | 16 (≈ 51.6 µM) | > 45 | 16 | 128 | > 35 | 16 (≈ 51.6 µM) | 16 (≈ 51.6 µM) | CC50 [1]: 45 µM; CC50 [6]: 35 µM; inhibition zone (IZ) (Proteus vulgaris): inactive; zone of inhibition at 400 µg/disc (Micrococcus luteus): 19 mm; CC50 [18]: 40 µM; Ratio (Staphylococcus aureus [20]): 128; MIC [22]: 25 µg/mL (≈ 80.6 µM); EC50 [23]: > 35 µM; Ratio [24]: 128; MIC (Staphylococcus aureus [25]): 8 µg/mL (≈ 25.8 µM); Ratio (Staphylococcus aureus [26]): 128; Ratio (Staphylococcus aureus [27]): 128; Ratio [28]: 128
5 | FC(F)(F)c1cccc(NC(S)=Nc2ccc(Cl)c(Cl)c2)c1 | 1 (≈ 2.74 µM) | 128 | 1 (≈ 2.74 µM) | 15 | 0.5 (≈ 1.37 µM) | 14 | 13 | 2 (≈ 5.48 µM) | 128 | 128 | 128 | 128 | 128 | 1 (≈ 2.74 µM) | > 9.5 | 11 | 128 | > 16 | 2 (≈ 5.48 µM) | 1 (≈ 2.74 µM) | inhibition zone (IZ) (Proteus vulgaris): inactive; zone of inhibition at 400 µg/disc (Micrococcus luteus): 15 mm; Ratio (Staphylococcus aureus [20]): 128; MIC [22]: 50 µg/mL (≈ 137 µM); EC50 [23]: > 16 µM; Ratio [24]: 128; MIC (Staphylococcus aureus [25]): 2 µg/mL (≈ 5.48 µM); Ratio (Staphylococcus aureus [26]): 128; Ratio (Staphylococcus aureus [27]): 128; Ratio [28]: 128

Reference: ChEMBL document CHEMBL3616436, “Synthesis, cytotoxicity and antimicrobial activity of thiourea derivatives incorporating 3-(trifluoromethyl)phenyl moiety” (Eur J Med Chem, 2015)
